Experimental data: ChEMBL document CHEMBL2384943, “New Peptide-based antimicrobials for tackling drug resistance in bacteria: single-cell fluorescence imaging” (ACS Med Chem Lett, 2013); call rule not given here
≈ marks a conversion by molar mass, not a printed value. *1 amine or outer side, *2 acyl side, *3 side chain or, on linkers, in order; H or OH if unused. Where a SMILES comes first, the peptide text is derived from it. The star is where a group is joined. X1 = c1ccc(CN(Cc2ccccc2)Cc2cccc(N*)c2)cc1; X2 = c1ccc(CN(Cc2ccccn2)Cc2cccc(N*)n2)nc1; Glutaryl = O=C(CCCC(=O)[*:2])[*:1]; OBn = c1ccc(CO*)cc1

Experiments:
[1] = tested on: Klebsiella aerogenes; test: Drug uptake in multidrug-resistant Enterobacter aerogenes EA289 overexpressing AcrAB-tolC at 123 uM after 15 to 60 mins by DUV microspectrofluorimetric analysis; assay type: ADME, organism-based; conditions: in vivo
[2] = tested on: Klebsiella aerogenes; test: Antibacterial activity against tolC-deficient Enterobacter aerogenes EA298 assessed as growth inhibition after 18 hrs by two-fold serial dilution method; assay type: functional; conditions: EA298, 18 h
Method in brief: (§1)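 Strains were routinely grown at 37 °C in LB broth or on LB agar, with kanamycin 50 μg·mL–1 added for AG100A and EA298 (EA298 is the tolC derivative of clinical MDR isolate EA289). MICs were read in Mueller Hinton broth with 2-fold serial dilutions, using an inoculum of 2 × 10^5 cfu per 200 μL, scored after 18 h at 37 °C. Ciprofloxacin and fleroxacin served as reference antibiotics.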

[3] = tested on: Klebsiella aerogenes; test: Antibacterial activity against multidrug-resistant Enterobacter aerogenes EA289 overexpressing AcrAB-tolC assessed as growth inhibition after 18 hrs by two-fold serial dilution method; assay type: functional; conditions: EA289, 18 h
Method in brief: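 Inoculum 2 × 10^5 cfu in Mueller Hinton broth with 2-fold serial compound dilutions. MIC was scored after 18 h at 37 °C. Ciprofloxacin and fleroxacin served as internal reference antibiotics. Strains were routinely grown at 37 °C in LB.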

[4] = tested on: Escherichia coli; test: Antibacterial activity against acrAB-deficient Escherichia coli AG100A assessed as growth inhibition after 18 hrs by two-fold serial dilution method; assay type: functional; method in brief: as §1
[5] = tested on: Escherichia coli; test: Antibacterial activity against wild type Escherichia coli AG100 assessed as growth inhibition after 18 hrs by two-fold serial dilution method; assay type: functional; conditions: AG100, 18 h; method in brief: as §1

For CN(C)c1cccc2c(S(=O)(=O)NCCCC[C@@H](NC(=O)CCCC(=O)Nc3cccc(CN(Cc4ccccc4)Cc4ccccc4)c3)C(=O)N[C@@H](CCCNC(=N)N)C(=O)N[C@@H](Cc3c[nH]c4ccccc34)C(=O)N[C@@H](CCCNC(=N)N)C(=O)N[C@@H](Cc3c[nH]c4ccccc34)C(=O)OCc3ccccc3)cccc12, the Drug uptake [1] was “Active”.
With CC(=O)N[C@@H](CCCNC(=N)N)C(=O)N[C@@H](Cc1c[nH]c2ccccc12)C(=O)N[C@@H](CCCNC(=N)N)C(=O)N[C@@H](Cc1c[nH]c2ccccc12)C(=O)OCc1ccccc1 (Ac-RWRW-OBn) the MIC [2] was 64 µM (≈ 53.4 µg/mL), the MIC [3] was greater than 128 µM and the MIC [4] was 16 µM (≈ 13.4 µg/mL). For the same compound, the MIC [5] was 64 µM (≈ 53.4 µg/mL).
For N=C(N)NCCC[C@H](NC(=O)CCCC(=O)Nc1cccc(CN(Cc2ccccc2)Cc2ccccc2)c1)C(=O)N[C@@H](Cc1c[nH]c2ccccc12)C(=O)N[C@@H](CCCNC(=N)N)C(=O)N[C@@H](Cc1c[nH]c2ccccc12)C(=O)OCc1ccccc1 ({X1-Glutaryl}-RWRW-OBn), the MIC [2] was 64 µM (≈ 76.3 µg/mL), the MIC [3] was 64 µM (≈ 76.3 µg/mL) and the MIC [4] was 64 µM (≈ 76.3 µg/mL). For the same compound, the MIC [5] was 64 µM (≈ 76.3 µg/mL).
For N=C(N)NCCC[C@H](NC(=O)CCCC(=O)Nc1cccc(CN(Cc2ccccn2)Cc2ccccn2)n1)C(=O)N[C@@H](Cc1c[nH]c2ccccc12)C(=O)N[C@@H](CCCNC(=N)N)C(=O)N[C@@H](Cc1c[nH]c2ccccc12)C(=O)OCc1ccccc1 ({X2-Glutaryl}-RWRW-OBn), the MIC [2] was 8 µM (≈ 9.56 µg/mL), the MIC [3] was 16 µM (≈ 19.1 µg/mL) and the MIC [4] was 8 µM (≈ 9.56 µg/mL). It also gave an MIC [5] of 32 µM (≈ 38.2 µg/mL).
With N=C(N)NCCC[C@H](NC(=O)CCCC(=O)Nc1cccc(CN(Cc2ccccn2)Cc2ccccn2)n1)C(=O)N[C@@H](Cc1c[nH]c2ccccc12)C(=O)N[C@@H](CCCNC(=N)N)C(=O)N[C@@H](Cc1c[nH]c2ccccc12)C(=O)N[C@@H](CCCNC(=N)N)C(=O)N[C@@H](Cc1c[nH]c2ccccc12)C(=O)OCc1ccccc1 ({X2-Glutaryl}-RWRWRW-OBn) the MIC [2] was 8 µM (≈ 12.3 µg/mL), the MIC [3] was 16 µM (≈ 24.6 µg/mL) and the MIC [4] was 8 µM (≈ 12.3 µg/mL). It also gave an MIC [5] of 8 µM (≈ 12.3 µg/mL).
For N=C(N)NCCC[C@H](NC(=O)[C@H](Cc1c[nH]c2ccccc12)NC(=O)CCCC(=O)Nc1cccc(CN(Cc2ccccn2)Cc2ccccn2)n1)C(=O)N[C@@H](Cc1c[nH]c2ccccc12)C(=O)N[C@@H](CCCNC(=N)N)C(=O)OCc1ccccc1 ({X2-Glutaryl}-WRWR-OBn), the MIC [2] was 4 µM (≈ 4.78 µg/mL), the MIC [3] was 8 µM (≈ 9.56 µg/mL) and the MIC [4] was 8 µM (≈ 9.56 µg/mL). It also gave an MIC [5] of 16 µM (≈ 19.1 µg/mL).
N=C(N)NCCC[C@H](NC(=O)[C@H](Cc1c[nH]c2ccccc12)NC(=O)CCCC(=O)Nc1cccc(CN(Cc2ccccn2)Cc2ccccn2)n1)C(=O)N[C@@H](Cc1c[nH]c2ccccc12)C(=O)N[C@@H](CCCNC(=N)N)C(=O)N[C@@H](Cc1c[nH]c2ccccc12)C(=O)N[C@@H](CCCNC(=N)N)C(=O)OCc1ccccc1 ({X2-Glutaryl}-WRWRWR-OBn) was tested, and the MIC [2] was 8 µM (≈ 12.3 µg/mL), the MIC [3] was 16 µM (≈ 24.6 µg/mL) and the MIC [4] was 8 µM (≈ 12.3 µg/mL). The MIC [5] was 8 µM (≈ 12.3 µg/mL).
Compound CCCCC[C@H](CC(=O)NO)C(=O)N[C@H](C(=O)N1CCC[C@H]1CO)C(C)C [ACTINONIN] has an MIC [2] of 32 µM (≈ 12.3 µg/mL), an MIC [3] greater than 128 µM and an MIC [4] of 2 µM (≈ 0.771 µg/mL). It also gave an MIC [5] greater than 128 µM.
Compound O=C(O)c1cn(C2CC2)c2cc(N3CCNCC3)c(F)cc2c1=O [CIPROFLOXACIN] has an MIC [2] of 8 µM (≈ 2.65 µg/mL), an MIC [3] of 64 µM (≈ 21.2 µg/mL) and an MIC [4] of 0.03 µM (≈ 0.00994 µg/mL). It also gave an MIC [5] of 0.125 µM (≈ 0.0414 µg/mL).
CN1CCN(c2c(F)cc3c(=O)c(C(=O)O)cn(CCF)c3c2F)CC1 [FLEROXACIN] gave an MIC [2] of 16 µM (≈ 5.91 µg/mL), an MIC [3] greater than 128 µM and an MIC [4] of 0.125 µM (≈ 0.0462 µg/mL). For the same compound, the MIC [5] was 0.5 µM (≈ 0.185 µg/mL).
